From ChEMBL document CHEMBL1121732, “Synthesis and pharmacological activity of thiohexital enantiomers” (J Med Chem, 1981)
Several values for one entry are separate records, joined by “and”; a condition that tells them apart may be missing. Equal entries are not always repeated.

Legend:
[1] = Potency ratio of slower rate (LD50) to that of faster rate (LD50); assay type: functional
Method in brief: (§1)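 Racemate given iv via caudal vein at 20 mL/kg, either fast (about 0.5 s) or slower (about 3.0 s) injection. […] Slow-rate value compared with fast-rate value.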

[2] = Potency ratio of slower rate (AD50) to that of faster rate (AD50); assay type: functional; method in brief: as §1
[3] = (§2) Evaluation after intravenous injection at faster rate (0.5 s); assay type: ADME, organism-based; conditions: mouse, in vivo
[4] = tested on: Mus musculus; test: Evaluation for the onset of action of intraperitoneal administration of dose; assay type: functional
[5] = tested on: Mus musculus; test: (§3) The median anesthetic dose evaluated after intraperitoneal administration in barbiturates.; assay type: functional
Method in brief: (§4)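 Male CF-1 mice (29.5 ± 2.5 g). Drug dissolved in 0.1 M aqueous NaOH (monosodium salt), diluted with saline, dosed at 20 mL/kg ip or iv via caudal vein; weights as free acid. Anesthesia = loss of righting reflex (no recovery from back within 1 min). AD50 with 95% confidence limits by Litchfield-Wilcoxon; ≥4 doses giving 10-90% response, 10 mice per dose.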

[6] = Ratio of LD50 to AD50 after intravenous administration; assay type: ADME
Method in brief: (§5)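 Therapeutic index, LD50/AD50. Both values from Litchfield-Wilcoxon curves in male CF-1 mice, 10 per dose, ≥4 doses. […] Dosing ip or iv (caudal vein), 20 mL/kg saline vehicle after 0.1 M NaOH.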

[7] = tested on: Mus musculus; test: Evaluation for the duration of action of intraperitoneal administration of dose; assay type: functional
[8] = tested on: Mus musculus; test: Evaluation for duration of recovery tremors after administration of dose; assay type: functional
Method in brief: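 Groups of 40 male CF-1 mice, each given its compound's AD50 dose ip. Recovery tremors recorded for incidence, duration in minutes and graded severity.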

[9] = Ratio of LD50 to AD50 after intraperitoneal administration; assay type: ADME; conditions: ip; read-out: Therapeutic index; method in brief: as §5
[10] = tested on: Mus musculus; test: as §2; assay type: functional; method in brief: as §4
[11] = The median lethal dose evaluated after intravenous administration in barbiturates.; assay type: ADME
Method in brief: (§6)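 Male CF-1 mice (29.5 ± 2.5 g). Drug dissolved in 0.1 M aqueous NaOH, diluted with saline, 20 mL/kg ip or iv (caudal vein); doses as free acid. Lethality scored over 24 h. LD50 with 95% confidence limits by Litchfield-Wilcoxon from ≥4 doses giving 10-90% response, 10 mice per dose.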

[12] = tested on: Mus musculus; test: The median anesthetic dose evaluated after intravenous administration in barbiturates.; assay type: functional; method in brief: as §4
[13] = Potency ratio of compound was measured after intravenous administration; assay type: functional
Method in brief: (§7)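 Potency relative to the racemate, the standard, from Litchfield-Wilcoxon dose-response curves (≥4 doses, 10 male CF-1 mice each) for loss of righting reflex. Dosing ip or iv (caudal vein) at 20 mL/kg in saline after dissolving in 0.1 M NaOH.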

[14] = as §3; assay type: functional; conditions: ip; method in brief: as §4
[15] = Potency ratio of compound to that of racemate was measured after intraperitoneal administration; assay type: functional; method in brief: as §7
[16] = Potency ratio of compound to that of racemate was measured after intravenous administration; More potent; assay type: functional; method in brief: as §7
[17] = The median lethal dose evaluated after intraperitoneal administration in barbiturates.; assay type: ADME; conditions: ip; method in brief: as §6
[18] = Potency ratio of compound was measured after intraperitoneal administration; More potent; assay type: functional; method in brief: as §7

Compound | Potency ratio [1] | Potency ratio [2] | LD50 [3] [mg/kg] | Onset of action [4] [min] | AD50 [5] [mg/kg] | Therapeutic index [6] | selectivity ratio ([6]; read-out: Therapeutic index) | Duration [7] [min] | Duration [8] [min] | selectivity ratio [9] | AD50 [10] [mg/kg] | LD50 [11] [mg/kg] | AD50 [12] [mg/kg] | Potency ratio [13] | LD50 [14] [mg/kg] | Potency ratio [15] | Potency ratio [16] | LD50 [17] [mg/kg] | Potency ratio [18]
C=CCC1(C(C)C#CCC)C(=O)NC(=S)NC1=O (racemic) [RAC THIOHEXITAL] | 1.7 | 2.15 | 31.5 | 3.69 | 25.8 | 3.4 | 2.7 | 12.36 | 5.8 | 2.5 | 9.2 | 53.5 | 19.8 |  |  |  |  |  | 
C=CCC1([C@H](C)C#CCC)C(=O)NC(=S)NC1=O |  |  |  |  | 27.3 |  |  |  | 6.2 | 2.4 |  |  | 24.1 | 1.22 | 66.1 | 1.06 and 1.04 |  |  | 
C=CCC1([C@@H](C)C#CCC)C(=O)NC(=S)NC1=O |  |  |  | 3.49 | 18.8 |  |  | 12.15 | 5.4 | 3.2 |  |  | 12.3 |  |  | 1.06 | 1.61 | 59.8 | 1.37
